Assay results collected from several papers.
Mode: inhibitor
CHEK2: Serine/threonine-protein kinase Chk2 (CHEK2, Homo sapiens, UniProt O96017)

With `CCOc1cc(-c2nncn2C)ccc1Nc1ncc2cc(C)nc(NCC(C)(C)C)c2n1` the inhibition was under 15% (CHEK2; enzyme activity, FRET; 1 µM).
With `CSc1nc(C)c(-c2ccnc(Nc3ccc(N4CCOCC4)cc3)c2)[nH]1` the inhibition was -5.4% (CHEK2; enzyme activity; 10 µM).
`CCN1CCN(Cc2ccc(NC(=O)c3ccc(C)c(Oc4ccnc5[nH]ccc45)c3)cc2C(F)(F)F)CC1` has an inhibition of -16.3% (CHEK2; target engagement in cells, chemoproteomics; A-375; 0.5 µM).
`CNc1cccc2cc(C(=O)Nc3ccc(C(=O)O)cc3)c(=O)[nH]c12` has an inhibition of 15% (CHEK2; enzyme activity; 10 µM).
The inhibition of `COc1cc2ncnc(Nc3ccc(Oc4ccccc4)c(C)c3C)c2cc1OC` is reported as 36% (CHEK2; enzyme activity; 1 µM).
With `CCCS(=O)(=O)Nc1ccc(F)c(C(=O)c2c[nH]c3ncc(-c4ccc(Cl)cc4)cc23)c1F` the inhibition was under 10% (CHEK2; enzyme activity; 1 µM).
For `COc1cc2ncnc(Nc3ccc(Oc4ccccc4)cc3C)c2cc1OC`, the inhibition was 83% (CHEK2; enzyme activity; 1 µM).
`CNc1cc(Oc2cc(C(=O)Nc3cc(N4CCN(C)CC4)cc(C(F)(F)F)c3)ccc2C)ncn1` gave an inhibition of -100% (CHEK2; target engagement in cells, chemoproteomics; Huh-7; 1 µM).
The inhibition of `Cc1ccc(Nc2nccc(N(C)c3ccc4c(C)n(C)nc4c3)n2)cc1S(N)(=O)=O` is reported as 30% (Serine/threonine-protein kinase Chk2 (CHEK2, Homo sapiens, UniProt O96017, I157T); enzyme activity; 10 µM).
`CN1CC(Oc2cnc(C#N)cc2-c2ccn3nc(NC(=O)C4CC4)cc3c2)C1` gave an inhibition of 0% (CHEK2; enzyme activity; 1 µM).
`CN(C)C1CCN(CC#Cc2nn(C3CCCC3)c3nc(NCc4ccccc4)ncc23)C1` (centres unmarked) gave an inhibition of 17% (CHEK2; enzyme activity, FRET; 10 µM).
With `Cc1ncc([N+](=O)[O-])n1C(=NO)c1ccccc1C(F)(F)F` the inhibition was 17.1% (CHEK2; enzyme activity; 10 µM).
The inhibition of `CNC(=O)c1cc(Oc2ccc(NC(=O)Nc3ccc(Cl)c(C(F)(F)F)c3)cc2)ccn1` is reported as -5% (CHEK2; enzyme activity; 0.3 µM).
With `CN(c1ncccc1CNc1nc(Nc2ccc3c(c2)CC(=O)N3)ncc1C(F)(F)F)S(C)(=O)=O` the inhibition was 33.1% (CHEK2; enzyme activity; 1 µM).
